Each structure is given as a SMILES string. Active and inactive are the calls of the source. The calls are words filed in the database; no cut-off is given here.

Data set [1] relates to Mus musculus. As to the kind of experiment: Analgesic activity in mouse assessed as inhibition of AcOH-induced writhing up to 10 mg/kg, sc. It is filed as functional, organism-based. More on the design: dose 10 mg/kg.
A short description of data set [2]: (§1) Acute toxicity in sc dosed mouse. Format: organism-based. To be noted: in vivo.
Data set [3] relates to Oryctolagus cuniculus. The experiment in a line: Narcotic antagonist activity in iv dosed rabbit assessed as inhibition of morphine-induced respiratory depression. Format: functional. Summed up: (§2)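 Rabbits given test compound iv; read-out is antagonism of morphine-induced respiratory depression; expressed as AD50 in mg/kg or as % antagonism at a fixed dose.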
In data set [4] the test system is Mus musculus. The experiment in a line: Analgesic activity in sc dosed mouse assessed as inhibition of AcOH-induced writhing. Format: functional.
Data set [5] concerns Mus musculus. The experiment in a line: Analgesic activity in sc dosed mouse by hot-plate method. It is filed as functional.
The test system of data set [6] is Mus musculus. The description is as §1. It is filed as organism-based. The note with it: in vivo.
In data set [7] the test system is Rhesus monkey. The experiment in a line: Suppression of abstinence syndrome in morphine-dependent rhesus monkey at 10 mg/kg. It is filed as functional, organism-based. More on the design: dose 10 mg/kg. The note with it: Macaca mulatta.
Data set [8] concerns Mus musculus. As to the kind of experiment: Analgesic activity in sc dosed mouse assessed as time duration of activity by hot-plate method. It is filed as functional.
The subject of data set [9] is Oryctolagus cuniculus. As to the kind of experiment: Narcotic antagonist activity in rabbit assessed as inhibition of morphine-induced respiratory depression at 5 mg/kg, iv. It is filed as functional. An outline of the steps: as §2
Data set [10] relates to Rhesus monkey. As to the kind of experiment: Suppression of abstinence syndrome in morphine-dependent rhesus monkey at 8 mg/kg. Format: functional, organism-based. Further details: dose 8 mg/kg. To be noted: Macaca mulatta.
Data set [11] has as its system Oryctolagus cuniculus. The experiment in a line: Narcotic antagonist activity in rabbit assessed as inhibition of morphine-induced respiratory depression up to 1 mg/kg, iv. More on the design: dose 1 mg/kg. It is filed as functional, organism-based. An outline of the steps:
as §2

For data set [12], the system named is Mus musculus. The experiment in a line: Analgesic activity in mouse assessed as inhibition of AcOH-induced writhing up to 22.5 mg/kg, sc. Further details: dose 22.5 mg/kg. It is filed as functional, organism-based.
In data set [13] the test system is Mus musculus. As to the kind of experiment: Analgesic activity in mouse by hot-plate method up to 100 mg/kg, sc. Format: functional, organism-based. Further details: dose 100 mg/kg.
The test system of data set [14] is Rhesus monkey. As to the kind of experiment: Narcotic antagonist activity in morphine-dependent rhesus monkey assessed as mild to moderate abstinence at 5 to 20 mg/kg. It is filed as functional, organism-based. To be noted: Macaca mulatta. An outline of the steps: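 Compound given to nonwithdrawn morphine-dependent monkeys; scored as precipitation of abstinence syndrome, with severity graded from mild to severe over the stated dose range.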

The test system of data set [15] is Rhesus monkey. The experiment in a line: Suppression of abstinence syndrome in morphine-dependent rhesus monkey at 5 mg/kg. The note with it: Macaca mulatta. Format: functional, organism-based. Further details: dose 5 mg/kg.
Setting [16] is: Mus musculus, sc, read-out: ED50.

Consider `Cl.Oc1cccc(C23CCCC(C2)N(CC2CCC2)C3)c1` (racemic), for which the result in data set [1] was inactive. The LD50 in [2] was more than 30 mg/kg. Besides, in data set [3], the AD50 is 3.5 mg/kg.

As to `CC1C2CCCC1(c1cccc(O)c1)CN2C` (racemic; 15), the result in data set [1] was inactive.

As to `CC(C)=CCN1CCC2(C)c3cc(O)ccc3CC1C2C.Cl` (stereo unspecified) [PENTAZOCINE HYDROCHLORIDE], the ED50 was 4.5 mg/kg in data set [4] (setting [16]) and 12.3 mg/kg in [5] (setting [16]). The molecule further registered an LD50 in data set [2] of 190 mg/kg. In data set [3], the AD50 was determined as 1.5 mg/kg.

On to `CC(=O)Oc1cccc(C23CCCC(C2)N(C)C3C)c1.Cl` (single isomer, unassigned; (+)), for which the ED50 in [4] (setting [16]) is 2.4 mg/kg; in [5] it was 3.6 mg/kg. In addition, the LD50 in [6] was 129.5 mg/kg.

The molecule `CC(=O)Oc1cccc(C23CCCC(C2)N(C)C3C)c1.Cl` (single isomer, unassigned; (-)) returned an LD50 in [6] of 113.5 mg/kg.

Regarding `CCCCN1C2CCCC(c3cccc(O)c3)(C2)C1C.Cl` (racemic), the outcome in data set [1] was inactive. In data set [2], this molecule had a 50% lethal dose (LD50) of more than 30 mg/kg.

`CC1C2CCCC1(c1cccc(O)c1)CN2C` (racemic; 13): in data set [1], the outcome was inactive.

Take `CC1N(C)C2CCCC1(c1ccccc1)C2.Cl` (racemic): the 50% effective dose (ED50) in [4] (setting [16]) and in [5] (setting [16]) was 20 mg/kg throughout. The molecule further showed an LD50 in data set [2] of more than 30 mg/kg. The result in data set [7] was inactive.

With `Br.CC1N(C)C2CCCC1(c1cccc(O)c1)C2` (racemic; 8), the ED50 in data set [4] stood at 4.5 mg/kg; in data set [5] (setting [16]), 8 mg/kg. Besides, the Time in data set [8] turned out to be 127 min. For the same molecule, the LD50 in [2] amounted to 113 mg/kg. In [3], the AD50 turned out to be 2.6 mg/kg.

Turning to `CC1C2CCCC1(c1cccc(O)c1)C(C)N2C` (racemic; 16), the outcome in data set [1] was inactive.

For `CCCCCN1C2CCCC(c3cccc(O)c3)(C2)C1C.Cl` (racemic), the ED50 in data set [4] (setting [16]) came out at 1.5 mg/kg. The LD50 in [2] worked out at 36.7 mg/kg. Moreover, the inhibition entry in [9] was “inactive”.

As to `CC(=O)Oc1cccc(C23CCCC(C2)N(C)C3C)c1` (racemic), the result in data set [10] was inactive.

With `CC1C2CCCC1(c1cccc(O)c1)C(C)N2C` (racemic; 14), the result in [1] was inactive.

For the molecule `Br.CC1N(C)C2CCCC1(c1ccc(O)c(O)c1)C2` (racemic), the outcome in data set [1] was inactive. The LD50 in data set [2] was more than 10 mg/kg.

With `CCCCCCN1C2CCCC(c3cccc(O)c3)(C2)C1C.Cl` (racemic), the ED50 in data set [4] (setting [16]) was found to be 0.27 mg/kg. The LD50 in [2] was 25.4 mg/kg. In addition, the inhibition entry in data set [11] was “inactive”.

For `CC(=O)Oc1cccc(C23CCCC(C2)N(C)C3C)c1` (single isomer, unassigned; (-)), the outcome in [12], in data set [13] and in [15] was inactive. Further, the result in data set [14] was Active.

With `CN1C[C@@]2(c3cccc(O)c3)CCC[C@@H]1C2`, the outcome in [12] and in data set [7] was inactive. Moreover, the ED50 in data set [5] (setting [16]) is 20 mg/kg. The molecule further registered an LD50 in data set [2] of 156 mg/kg. Also, in data set [9], the inhibition in vivo at 5 mg/kg was determined as 41%. The result in data set [14] was Active.

Take `CC(=O)Oc1cccc(C23CCCC(C2)N(C)C3C)c1.Cl` (racemic): the ED50 in [4] came out at 2.9 mg/kg; in data set [5] (setting [16]) it was 3.5 mg/kg. Further, in data set [2], the LD50 was 123 mg/kg.

As for `O=C(O)C(=O)O.c1ccc(C23CCCC(C2)N(CC2CC2)C3)cc1` (racemic), the result in data set [12] was inactive. Also, in data set [2], the median lethal dose (LD50) is more than 30 mg/kg. Moreover, the inhibition in vivo at 5 mg/kg in [9] is 41%.

As for `Br.CC1N(C)C2CCCC1(c1cccc(O)c1)C2` (racemic; 9), the ED50 in [4] (setting [16]) stood at 4.9 mg/kg. The molecule also gave an LD50 in data set [6] of 113.5 mg/kg.

Consider `Br.CCC(=O)Oc1cccc(C23CCCC(C2)N(C)C3C)c1` (racemic), for which the values for the ED50 in data set [4] (setting [16]) and in data set [5] (setting [16]) were 2.3 mg/kg and 9.9 mg/kg, respectively. Also, the 50% lethal dose (LD50) in data set [2] is 114 mg/kg.

The record behind these values is ChEMBL document CHEMBL3244161, “Azabicycloalkanes as analgetics. 3. Structure-activity relationships of 1-phenyl-6-azabicyclo[3.2.1]octanes and absolute stereochemistry of (+)-1-(3-hydroxyphenyl)-6-methyl-6-azabicyclo[3.2.1]octane and its 7-endo-methyl derivative” (J Med Chem, 1977).
